Source: PubChem BioAssay
This is a sample that favours compounds with a hit; in the whole collection about 2.4% have one here.
NadD block – NadD (S. aureus) enzyme inhibition; purified NadD enzyme, colorimetric absorbance read-out; inhibition, % at 20 µM; hit rate 0.78% among 360,000; in the data active means inhibition above about 26%
LMPTP inh – blocks human LMPTP phosphatase; recombinant LMPTP-A, OMFP fluorogenic substrate, fluorescence intensity; inhibition, % at 20 µM; hit rate 0.22% among 360,000; AID 651560;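 active means compounds that cut the enzyme signal by at least half of the control window in the single-dose screen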;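 further: plate controls were DMSO wells with enzyme plus substrate for no effect and substrate without enzyme for full effect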
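Buffer or medium: Bis-Tris pH 6.0, DTT, detergent; Assay system: LMPTP-A enzyme; Quantity: 0.625 nM enzyme; Detection: endpoint fluorescence intensity; Times: 50 min dark incubation at room temperature; Controls: substrate-only low control, DMSO enzyme-plus-substrate high control; Doses: single 20 µM dose; Read-out: percent inhibition versus substrate-only and uninhibited controls; Reagent: 400 µM OMFP.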
Scp1 inh – inhibitors of human Scp-1 phosphatase | AID 493091 | Recombinant Scp1, phosphopeptide, malachite green phosphate absorbance | inhibition, % at 20 µM | Q9GZU7 | hit rate 0.88% among 340,000;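 active means inhibition above about 50% at 20 µM, limit read from the data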;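 further: plate controls were DMSO wells with enzyme for no effect and wells lacking enzyme for full effect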
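Material – SCP-1 phosphatase catalytic domain, residues 76-261 · Buffer or medium – Acidic Tris acetate buffer with magnesium and detergent · Also added – Phospho 17-mer peptide substrate · Compound – single 20 µM dose, 1% DMSO · Times – 45 min room-temperature reaction, 5 min colour, 30 min stabiliser · Technique – Phosphate-binding colour reagent, absorbance read at 630 nm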
DNMT1 block – blocks human DNA methyltransferase DNMT1; inhibition (reported as % activation of signal), % at 10 µM; hit rate 0.83% among 360,000; P26358; DNMT1 molecular beacon, Hinp1I cleavage, fluorescence; in the data active means inhibition above about 50%
SUMO1-SIM PPI – SUMO1-SIM interaction modulation; P63165; hit rate 0.33% among 360,000; SUMO1 binding to a labelled peptide, TR-FRET, 1 h; inhibition, % at 20 µM; in the data active means inhibition above about 37%
STEP inh – STEP (human) phosphatase inhibition; recombinant STEP, OMFP fluorogenic substrate, fluorescence; inhibition, % at 20 µM; hit rate 0.25% among 360,000; AID 588621;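 active means inhibition at 20 µM, scaled per plate between control wells, above about 37%, limit read from the data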;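 further: 0% = DMSO with enzyme and substrate and 100% = substrate only without enzyme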
Target sequence (P54829 whole entry, looked up): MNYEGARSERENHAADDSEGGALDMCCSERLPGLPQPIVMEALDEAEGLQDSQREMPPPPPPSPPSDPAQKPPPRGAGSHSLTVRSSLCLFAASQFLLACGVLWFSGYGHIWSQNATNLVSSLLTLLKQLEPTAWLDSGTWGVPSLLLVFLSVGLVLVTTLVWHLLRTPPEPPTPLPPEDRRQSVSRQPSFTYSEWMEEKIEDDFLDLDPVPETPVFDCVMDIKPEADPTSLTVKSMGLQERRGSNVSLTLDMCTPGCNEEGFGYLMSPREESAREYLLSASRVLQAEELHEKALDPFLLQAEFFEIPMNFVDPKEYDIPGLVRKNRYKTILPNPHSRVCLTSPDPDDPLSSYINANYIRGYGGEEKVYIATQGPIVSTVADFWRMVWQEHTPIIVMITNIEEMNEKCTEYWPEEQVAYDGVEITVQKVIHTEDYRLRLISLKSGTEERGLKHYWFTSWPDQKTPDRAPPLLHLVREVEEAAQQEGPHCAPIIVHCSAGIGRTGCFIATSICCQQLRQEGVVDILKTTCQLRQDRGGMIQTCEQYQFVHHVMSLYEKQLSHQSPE
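Material: STEP (striatal-enriched tyrosine phosphatase) enzyme, cell-free | Medium: 50 mM Bis-Tris pH 6.0 with 2.5 mM DTT and 0.005% Tween 20 | Read-out: Percent inhibition scaled to no-enzyme and uninhibited-enzyme controls, plate-pattern corrected | Signal: Fluorescence read at 480 nm ex / 540 nm em | Times: 20 min reaction, room temperature, in the dark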
Active calls of the source: *; / = no result given; ! = a repeat was not active.

SMILES	NadD block	LMPTP inh	Scp1 inh	DNMT1 block	SUMO1-SIM PPI	STEP inh
CCOC(=O)c1c2c(n(Cc3ccccc3)c1C)C(=O)C(=O)c1ccccc1-2	1	14	-8	93*	16	2
CCc1ccccc1NC(=O)CSc1nc2n[nH]c(C)c2c(=N)n1-c1ccc(OC)cc1	2	-19	-1	-9	22	-1
O=c1cc(-c2ccc(O)cc2)oc2c1ccc1ccccc12	2	54*	15	33	90*	22
O=C(Cc1ccc(S(=O)(=O)N2CCOCC2)s1)Nc1ccc(N2CCOCC2)cc1	-5	2	4	2	-11	3
CCCn1nnnc1NCc1ccccc1OCC	-2	-3	36	2	1	0
COc1ccc2cc(C(=O)N/N=C/c3sc4ccccc4c3O)ccc2c1	16	51*	85*	-8	-25	18
NC1=NC2(CCN(Cc3ccccc3)CC2)n2c(nc3ccccc32)N1	-5	49*	-7	3	-4	2
FC(F)(F)c1ccncc1-c1nnc(C2CCCCC2)o1	-4	-1	11	1	-1	0
O=c1c(N=Nc2ccc(O)cc2)c(-c2ccccc2)[nH]n1-c1ccc([N+](=O)[O-])cc1	40*	3	-7	-4	-7	2
COc1ccc(C2Nc3ccccc3NC3=C2C(=O)CC(C)(C)C3)cc1OC (centres undefined)	-1	-1	0	0	-2	-2
COc1cc(NC(=S)N2CCCC2)cc(OC)c1	5	0	-2	0	-1	2
C/C(=N\NC(=O)c1nnn(-c2nonc2N)c1CN1CCc2ccccc21)c1ccccc1O	42*	1	-5	18	1	5
Nc1c(/C=C2/C=CC(=O)C(O)=C2)c(=O)nc2sc(CC(=O)N3CCCC3)nn12	4	4	88*	21	-8	5
Cc1nc(COC(=O)c2cc(O)c3ccccc3c2O)cs1	-1	1	69*	-12	-19	-4
Nc1ccc(C(=O)N/N=C\c2cc(N=Nc3cccc4ccccc34)ccc2O)cc1	41*	4	38	44	65*	10
NC(=S)n1[nH]c(-c2ccc([N+](=O)[O-])cc2)c(N=Nc2ccc(Cl)cc2)c1=O	68*	29	3	107*	87*	4
COc1cc([N+](=O)[O-])ccc1NC(=O)COC(=O)c1ccc(NC(N)=O)cc1	-1	19	-5	3	45*	2
Cc1cc(N2CCN(C(C(=O)NC3CCCC3)c3ccco3)CC2)c2ccccc2n1 (centres undefined)	/	56*	/	/	6	/
Clc1ccc(-c2nc(-c3ccncc3)no2)c(Cl)c1	-3	2	-11	23	3	3
O=C(O)CCCN1C(=O)/C(=C/c2cn(-c3ccccc3)nc2-c2cccs2)SC1=S	34*	24	8	11	11	6
CCO/C=C1/C(=O)N(c2ccccc2OC)C(=O)c2ccccc21	-4	3	-2	-11	2	4
Cc1cccc(NC(=S)N2CCC(NC(=O)c3ccco3)CC2)c1	2	-1	-1	1	-5	3
O=C(OCc1nc2ccsc2c(=O)[nH]1)c1ccco1	-5	0	1	2	3	-5
O=C(O)CC(C(=O)O)N1C(=O)/C(=C/C=C/c2ccco2)SC1=S (centres undefined)	-2	66*	88*	79*	112*	89*
CCn1cc(C(=O)O)c(=O)c2cnc(N3CCN(C(=S)NC(=O)c4ccc(OC)cc4)CC3)nc21	8	65*	-5	3	7	10
SMILES	NadD block	LMPTP inh	Scp1 inh	DNMT1 block	SUMO1-SIM PPI	STEP inh
CCc1ccc(C(O)c2ncc(-c3ccc4ccccc4c3)[nH]2)cc1 (centres undefined)	11	0	/	61*	-4	-2
N#Cc1cc(Cl)c(N2CCOCC2)cc1C#N	8	0	-9	-1	-1	0
CCOc1cccc(C(=O)Nc2ccc(N3CCCC3)cc2)c1	8	8	-2	37	-49	2
COc1ccc(CCNC(=O)CCS(=O)(=O)c2ccc3c(c2)NC(=O)CS3)cc1OC	-4	2	-9	-2	2	-1
Cc1ccc([N+](=O)[O-])cc1S(=O)(=O)n1ccnc1C	10	-1	-1	2	-12	-1
CCCNC(=O)C1(C)CCN(C(=O)c2ccc3sccc3c2)C1 (centres undefined)	2	-2	/	-2	6	3
O=C1NC(=Nc2ccccc2)S/C1=C\C=C\c1ccco1	29	15	-2	93*	26	2
CCn1c(O)c(N=NC(=O)c2ccc(CSc3nncn3C)cc2)c2ccccc21	9	1	4	-1	-21	-1
CN1CCN(C2=C(Cl)C(=O)N(CCc3ccccc3)C2=O)CC1	-5	-3	-11	-11	-14	1
COc1cc(C)c(Cl)cc1S(=O)(=O)N1CCCC1	-7	2	-2	1	0	1
CCC(=O)Nc1ccc2c(c1)C(=O)N(C)C2=O	0	-1	-3	3	-12	-3
CC(C)NC(=O)c1cnc(Sc2ncc(C(F)(F)F)cc2Cl)n1C	-10	0	6	2	-4	1
O=C(O)c1csc(N/N=C/c2ccc(Br)cc2)n1	11	59*	-1	13	5	-1
CCOC(=O)c1c2c(n(C)c1C)C(=O)C(=O)c1ccc(Br)cc1-2	3	3	-4	88*	22	2
Cc1ccc(NC(=O)C2CCN(C(=O)c3cccs3)CC2)c(C)c1	7	-3	99*	2	3	-2
CN(C)c1ccc(-c2nc3ccccn3c2/N=C/c2ccc(Br)cc2)cc1	2	1	-8	-19	-17	42*
Cc1ccc(/C=N/NC(=O)c2c[nH]c3ccccc23)s1	1	2	13	0	-10	2
CC(=O)COC(=O)C1CCN(S(=O)(=O)c2cc([N+](=O)[O-])ccc2Cl)CC1	-2	3	45	56*	-13	10
CC1=Nc2ccc(C)cc2/C1=C/c1c(N)n2oc(C)cc2nc1=O	0	16	-4	56*!	5	6
Nc1ccc2sc(N)nc2c1	2	1	-6	-4	7	2
CCc1noc(C)c1C(=O)Nc1cc(Cl)ccc1-n1cncn1	2	-1	-4	-2	-2	-1
